The source made the active and inactive calls. No cut-off for these calls is given here.
Tests used:
[1] = Toxicity in BALB/c nude mouse xenografted with human NCI-H1975 cells assessed as degeneration of inter tube connective tissue at 0.2 mg/kg administered ip, qd for 2 weeks; settings: in vivo, 336 h
NCI-H460 [2] = assay: Induction of apoptosis in human NCI-H460 cells assessed as early apoptotic cells at 1 uM measured after 48 hrs by Annexin V-FITC/PI staining method (reference value: 3.46%); type: functional
[3] = Toxicity in BALB/c nude mouse xenografted with human NCI-H1975 cells assessed as irregular spermatogenic tubules at 0.2 mg/kg administered ip, qd for 2 weeks; settings: in vivo, 336 h
HT-29 = assay: Cytotoxicity against human HT-29 cells incubated for 72 hrs by MTT assay; type: functional, cell-based; settings: HT-29, 72 h
In short: (§1)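 Cells seeded at 4000/well, incubated overnight, then exposed to a range of concentrations, or DMSO vehicle, for 72 h. MTT (5 mg/mL solution) added for 4 h and formazan dissolved in DMSO. Absorbance read at 570 nm, and IC50 derived from the curves. Tumor lines were grown in RPMI 1640; HUVEC, HaCaT and LO2 were grown in DMEM, each with 10% FBS at 37 °C and 5% CO2.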

[4] = Cytotoxicity against human L02 cells incubated for 72 hrs by MTT assay; type: toxicity, cell-based
In short: as §1

[5] = Toxicity in BALB/c nude mouse xenografted with human NCI-H1975 cells assessed as morphological change in kidney at 0.2 mg/kg administered ip, qd for 2 weeks; settings: in vivo, 336 h
NCI-H460 [6] = assay: Induction of apoptosis in human NCI-H460 cells assessed as late apoptotic cells at 1 uM measured after 48 hrs by Annexin V-FITC/PI staining method (reference value: 8.57%); type: functional
NCI-H460 [7] = assay: Induction of apoptosis in human NCI-H460 cells assessed as late apoptotic cells at 0.1 uM measured after 48 hrs by Annexin V-FITC/PI staining method (reference value: 8.57%); type: functional
NCI-H460 [8] = assay: Induction of apoptosis in human NCI-H460 cells assessed as necrotic cells at 0.01 uM measured after 48 hrs by Annexin V-FITC/PI staining method (reference value: 1.59%); type: functional
[9] = Cytotoxicity against human HaCaT cells incubated for 72 hrs by MTT assay; type: toxicity, cell-based
In short: as §1

NCI-H460 [10] = assay: Induction of apoptosis in human NCI-H460 cells assessed as viable cells at 0.01 uM measured after 48 hrs by Annexin V-FITC/PI staining method (reference value: 86.4%); type: functional; settings: read-out: Activity
[11] = Toxicity in BALB/c nude mouse xenografted with human NCI-H1975 cells assessed as reduction of cytoplasmic vacuoles at 0.2 mg/kg administered ip, qd for 2 weeks; settings: in vivo, 336 h
NCI-H460 [12] = assay: Induction of apoptosis in human NCI-H460 cells assessed as viable cells at 0.1 uM measured after 48 hrs by Annexin V-FITC/PI staining method (reference value: 86.4%); type: functional; settings: read-out: Activity
NCI-H460 [13] = assay: Induction of apoptosis in human NCI-H460 cells assessed as viable cells at 1 uM measured after 48 hrs by Annexin V-FITC/PI staining method (reference value: 86.4%); type: functional; settings: read-out: Activity
MDA-MB-231 = assay: Cytotoxicity against human MDA-MB-231 cells incubated for 72 hrs by MTT assay; type: functional, cell-based; settings: MDA-MB-231, 72 h
In short: as §1

[14] = Toxicity in BALB/c nude mouse xenografted with human NCI-H1975 cells assessed as morphological change in heart at 0.2 mg/kg administered ip, qd for 2 weeks; settings: in vivo, 336 h
NCI-H460 [15] = assay: Induction of apoptosis in human NCI-H460 cells assessed as necrotic cells at 1 uM measured after 48 hrs by Annexin V-FITC/PI staining method (reference value: 1.59%); type: functional
NCI-H460 [16] = assay: Induction of apoptosis in human NCI-H460 cells assessed as necrotic cells at 0.1 uM measured after 48 hrs by Annexin V-FITC/PI staining method (reference value: 1.59%); type: functional
NCI-H460 [17] = assay: Induction of apoptosis in human NCI-H460 cells assessed as early apoptotic cells at 0.01 uM measured after 48 hrs by Annexin V-FITC/PI staining method (reference value: 3.46%); type: functional
[18] = Stability in mouse serum measured after 8 hrs by HPLC analysis; type: ADME, cell-free
[19] = Cytotoxicity against HUVEC incubated for 72 hrs by MTT assay; type: toxicity, cell-based; settings: human, HUVEC cells
In short: as §1

NCI-H460 [20] = assay: Induction of apoptosis in human NCI-H460 cells assessed as early apoptotic cells at 0.1 uM measured after 48 hrs by Annexin V-FITC/PI staining method (reference value: 3.46%); type: functional
SW-620 = assay: Cytotoxicity against human SW-620 cells incubated for 72 hrs by MTT assay; type: functional, cell-based; settings: SW-620, 72 h
In short: as §1

NCI-H460 [21] = assay: Induction of apoptosis in human NCI-H460 cells assessed as late apoptotic cells at 0.01 uM measured after 48 hrs by Annexin V-FITC/PI staining method (reference value: 8.57%); type: functional
NCI-H460 [22] = assay: Induction of ROS accumulation in human NCI-H460 cells measured upto 100 nM after 42 to 48 hrs by DCFH-DA staining based flow cytometric analysis; type: functional, cell-based; settings: time 42-48 hrs
In short: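 NCI-H460 cells exposed for 42 h or 48 h, then suspended in 1% BSA DPBS. DCFH-DA (from a 10 mM stock) added and incubated 30 min in the dark, followed by washing. DCF fluorescence taken from flow-cytometry histograms and expressed as percentage relative to untreated control.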

[23] = Toxicity in BALB/c nude mouse xenografted with human NCI-H1975 cells assessed as decreased spermatogenic cells at 0.2 mg/kg administered ip, qd for 2 weeks; settings: in vivo, 336 h
NCI-H460 [24] = assay: Down regulation of RNA polymerase II in human NCI-H460 cells measured after 48 hrs by Western blotting analysis; type: functional, cell-based
In short: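 NCI-H460 cells treated for 48 h, harvested by trypsinization and lysed on ice in NP-40 buffer (50 mmol/L Tris pH 8.0, 150 mmol/L NaCl, 1% NP-40). Protein quantified by BCA and resolved by SDS-PAGE. Blots probed for RNA Pol II (1:1000), with GAPDH as loading control, and detected by chemiluminescence.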

NCI-H460 [25] = assay: Induction of mitochondrial membrane potential loss in human NCI-H460 cells by flow cytometric analysis; type: functional, cell-based
In short: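 Treated NCI-H460 cells suspended in 1% BSA DPBS and stained with TMRE (from a 1 mM stock) for 20 min in the dark. Cells then washed and resuspended in 1% BSA DPBS. Relative TMRE fluorescence intensity taken as the readout of membrane potential.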

NCI-H460 [26] = assay: Cytotoxicity against human NCI-H460 cells incubated for 72 hrs by MTT assay; type: functional, cell-based; settings: NCI-H460, 72 h
In short: as §1

NCI-H1975 [27] = assay: Antitumor activity against human NCI-H1975 cells xenografted in BALB/c nude mouse assessed as tumor growth inhibition at 0.2 mg/kg, ip, qd for 2 weeks relative to control; settings: NCI-H1975, 336 h, read-out: TGI
[28] = Toxicity in BALB/c nude mouse xenografted with human NCI-H1975 cells assessed as morphological change in lung at 0.2 mg/kg administered ip, qd for 2 weeks; settings: in vivo, 336 h
NCI-H1975 [29] = assay: Cytotoxicity against human NCI-H1975 cells incubated for 72 hrs by MTT assay; type: functional, cell-based; settings: NCI-H1975, 72 h
In short: as §1

[30] = Toxicity in BALB/c nude mouse xenografted with human NCI-H1975 cells assessed as morphological change in liver at 0.2 mg/kg administered ip, qd for 2 weeks; settings: in vivo, 336 h
HCT-116 = assay: Cytotoxicity against human HCT-116 cells incubated for 72 hrs by MTT assay; type: functional, cell-based; settings: HCT-116, 72 h
In short: as §1

[31] = Toxicity in BALB/c nude mouse xenografted with human NCI-H1975 cells assessed as reduction of cytoplasmic nuclei at 0.2 mg/kg administered ip, qd for 2 weeks; settings: in vivo, 336 h
[32] = Octanol-water partition coefficient, logD of the compound in PBS at pH 7.4 by liquid chromatography based mass spectrometric analysis; type: physicochemical
In short: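 Shake-flask method: 3.0 mg compound dissolved in PBS-saturated n-octanol and rotated 24 h at room temperature. The octanol phase was then mixed with octanol-saturated PBS, rotated another 24 h and centrifuged. Both phases quantified by LC-MS against a standard curve, and log P = log(C octanol/C water).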

SMILES: CC(C)[C@]12O[C@H]1[C@@H]1O[C@]13[C@]1(O[C@H]1C[C@H]1C4=C(CC[C@@]13C)C(=O)OC4)[C@@H]2O [TRIPTOLIDE]
- Activity [1]: Toxic
- Activity (NCI-H460 [2]): 56.8%
- Activity [3]: Toxic
- IC50 (HT-29): 47 nM
- IC50 at 72 h [4]: 16 nM
- Activity [5]: Non-Toxic
- Activity (NCI-H460 [6]): 5.7%
- Activity (NCI-H460 [7]): 24.4%
- Activity (NCI-H460 [8]): 2.2%
- IC50 at 72 h [9]: 27 nM
- viability at 0.01 µM (NCI-H460 [10]): 87.8%
- Activity [11]: Toxic
- viability at 0.1 µM (NCI-H460 [12]): 29.5%
- viability at 1 µM (NCI-H460 [13]): 25.1%
- IC50 (MDA-MB-231): 51 nM
- Activity [14]: Non-Toxic
- Activity (NCI-H460 [15]): 2.34%
- Activity (NCI-H460 [16]): 3.85%
- Activity (NCI-H460 [17]): 6.84%
- Stability [18]: Unstable
- IC50 at 72 h [19]: 44 nM
- Activity (NCI-H460 [20]): 42.2%
- IC50 (SW-620): 0.163 µM
- Activity (NCI-H460 [21]): 3.17%
- Activity (NCI-H460 [22]): Active
- Activity [23]: Toxic
- Activity (NCI-H460 [24]): Active
- Activity (NCI-H460 [25]): Active
- IC50 (NCI-H460 [26]): 14 nM
- inhibition in vivo at 0.2 mg/kg (NCI-H1975 [27]): 28.6%
- Activity [28]: Non-Toxic
- IC50 (NCI-H1975 [29]): 2 nM
- Activity [30]: Non-Toxic
- IC50 (HCT-116): 46 nM
- Activity [31]: Toxic
- logD [32]: -0.56

SMILES: CC(C)[C@]12O[C@H]1[C@@H]1O[C@]13[C@]1(O[C@H]1C[C@H]1C4=C(CC[C@@]13C)C(=O)OC4)[C@@H]2OC(=O)CCC(=O)O[C@H]1[C@H](O)[C@@H](O)C(O)O[C@@H]1CO (stereo partly specified)
- IC50 (HT-29): 4080 nM
- IC50 at 72 h [4]: 1800 nM
- IC50 at 72 h [9]: 4750 nM
- IC50 (MDA-MB-231): 5610 nM
- IC50 at 72 h [19]: 2360 nM
- IC50 (SW-620): 11 µM
- IC50 (NCI-H460 [26]): 3060 nM
- IC50 (NCI-H1975 [29]): 2510 nM
- IC50 (HCT-116): 4470 nM
- logD [32]: -0.331

SMILES: CC(C)[C@]12O[C@H]1[C@@H]1O[C@]13[C@]1(O[C@H]1C[C@H]1C4=C(CC[C@@]13C)C(=O)OC4)[C@@H]2OC(=O)CCC(=O)O[C@@H]1O[C@H](CO)[C@@H](O)[C@H](O)[C@H]1O
- IC50 (HT-29): 2890 nM
- IC50 at 72 h [4]: 1380 nM
- IC50 at 72 h [9]: 1630 nM
- IC50 (MDA-MB-231): 2280 nM
- IC50 at 72 h [19]: 8140 nM
- IC50 (SW-620): 5.51 µM
- IC50 (NCI-H460 [26]): 2720 nM
- IC50 (NCI-H1975 [29]): 1860 nM
- IC50 (HCT-116): 2350 nM
- logD [32]: -0.558
